FGF22 binding: shifts melting point of recombinant human FGF22. recombinant FGF22 thermal shift, SYPRO orange fluorescence; percent of sucrose octasulfate shift, DMSO zero. activity (Tm shift, normalised), % at 9.99 µM. 1.5% of 340,000 active. AID 651658. Q9HCT0;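 active means mean Tm shift, scaled 0 neutral to 100 positive control, at about 1.3% or above, every replicate too, limit read from the data; inconclusive means no clear call, values can overlap the other calls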
Target sequence (Q9HCT0 whole entry, looked up): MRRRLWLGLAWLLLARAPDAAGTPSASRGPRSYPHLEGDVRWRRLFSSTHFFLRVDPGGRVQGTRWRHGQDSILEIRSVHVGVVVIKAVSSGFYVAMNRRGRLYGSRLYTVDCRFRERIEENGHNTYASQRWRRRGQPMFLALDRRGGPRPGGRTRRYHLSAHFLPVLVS
FN deposit inh: fibronectin deposition inhibition; AH1F fibroblasts, Alexa488-fibronectin deposition fluorescence, overnight; inhibition, % at 12.6 µM; 0.086% of 350,000 active; AID 743247;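 active means mean inhibition across replicates of 30% or more, regardless of how many single replicates reach that level; inconclusive means mean under 30% yet at least half of replicates reach 30%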;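 further: positive control wells lacked labelled fibronectin entirely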
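Schedule: 1 h cell adhesion before compound, then overnight fibronectin incubation; test system: AH1F fibroblast monolayer depositing Alexa488-labelled fibronectin into matrix; quantity: 10000 AH1F cells per well; probe or stimulus: fluorescent fibronectin at 24 nM final; signal: fluorescence, ex 485 nm, em 525 nm; evaluation: percent inhibition as loss of matrix-bound fibronectin fluorescence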
XiGFP reactiv: activators of X-chromosome reactivation in mouse fibroblasts. AID 743238. XiGFP mouse fibroblasts, % GFP-positive cells imaging, 3 d; cells co-treated with 5-aza-dC sensitizer; scaled so ellipticine positive control = 100%. activation, % at 7.58 µM. 0.055% of 360,000 active;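 active means mean normalized replicate activation at least 10% and every replicate at or above 10%; inconclusive means only one of the two criteria met; inactive means mean below 10% and not all replicates reach 10%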;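 further: 0% = median of on-plate neutral control wells and 100% = ellipticine 6 µM median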
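material = 68-5-11 XiGFP fibroblast line | medium = DMEM plus 5-aza-dC sensitizer | schedule = 3 days compound exposure | benchmarks = positive control ellipticine, 6 µM final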
ARNT-TACC3 inh: disrupts binding between human ARNT and TACC3. AlphaScreen His-ARNT PAS-B/GST-TACC3 binding, luminescence; TACC3 fragment carries E629A point mutation. inhibition, % at 9.99 µM. 0.66% of 390,000 active. Q9Y6A5;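 active means mean inhibition of replicates at least 50% and at least half of replicates each reaching 50%; inconclusive means half or more replicates reach 50% but mean below 50%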;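 further: 0% = complete ARNT plus TACC3 wells and 100% = ARNT alone without TACC3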
SIRT5 block: inhibitors of human sirtuin-5 desuccinylase; Purified SirT5, succinyl-peptide AMC, trypsin-coupled fluorescence; AID 652115; 1.1% of 330,000 active; inhibition, % at 15 µM; in the data active means inhibition above about 15%; inconclusive means no clear call, values can overlap the other calls
Target sequence (Q9NXA8 whole entry, looked up): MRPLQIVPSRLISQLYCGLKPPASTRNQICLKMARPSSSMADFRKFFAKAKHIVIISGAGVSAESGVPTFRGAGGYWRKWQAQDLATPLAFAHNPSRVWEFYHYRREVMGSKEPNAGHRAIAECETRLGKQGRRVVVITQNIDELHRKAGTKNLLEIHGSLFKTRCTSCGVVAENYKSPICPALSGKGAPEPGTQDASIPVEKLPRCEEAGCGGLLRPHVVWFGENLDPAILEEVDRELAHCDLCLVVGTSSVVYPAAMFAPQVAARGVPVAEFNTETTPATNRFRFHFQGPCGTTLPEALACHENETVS
DENV2 CPE: protects cells from dengue virus 2 cytopathic effect | DENV2-infected cells, cytopathic effect rescue, plate reader | CPE inhibition, % at 9.99 µM | 1.7% of 350,000 active | AID 651640; in the data active means CPE inhibition above about 20%, passing the limit was not always enough; inconclusive means no clear call, values can overlap the other calls; tested in BHK-21 cells;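 further: 0% = median of neutral control wells and 100% = median of positive control wells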
* marks the source's active call; other numbers are inactive results; u = inconclusive; x = no result given; ! = not active in a repeat. In the library only some 3.8% were active in any assay of this set; here they are far more common.

SMILES | FGF22 binding | FN deposit inh | XiGFP reactiv | ARNT-TACC3 inh | SIRT5 block | DENV2 CPE
COc1ccc(C(=O)N/C(=C\c2cccc([N+](=O)[O-])c2)C(=O)Nc2cccc(C(=O)O)c2)cc1 | 42.9* | -0.1 | 0.0 | -9.0 | -0.6 | -2.2
COc1cc2c(cc1O)C(c1cccs1)N(Cc1sc3ccccc3c1Cl)CC2 (configuration not stated) | 0.9 | x | x | 7.4 | 0.7 | u
Cn1c(=O)c2c(nc(Sc3ncnn3CC(=O)NC(C)(C)C)n2C)n(C)c1=O | 42.9* | x | 0.1 | -7.0 | 1.3 | -2.2
CC(Nc1cccc2ccccc12)C(=O)N/N=C/c1ccccn1 (configuration not stated) | x | x | x | 67.2* | x | x
CCCC#Cc1cnc2c(c1)C(=O)N([C@H](C)CO)C[C@@H](C)[C@@H](CN(C)S(C)(=O)=O)O2 | 0.1 | 4.2 | 0.1 | -0.3 | 2.9 | -2.8
O=C(C[C@H]1CC[C@@H](NC(=O)c2cccc(F)c2)[C@H](CO)O1)NCCN1CCCC1 | -0.5 | -20.8 | -0.2 | 31.0 | 2.4 | 5.9
C[C@H](CO)N1C[C@H](C)[C@@H](CN(C)C(=O)CCC(F)(F)F)OCCCC[C@H](C)Oc2ccc(NC(=O)CCCN(C)C)cc2C1=O | -0.1 | -1.4 | 0.1 | 24.9* | x | u
Cc1noc(C)c1NC(=O)Nc1ccc2c(c1)C(=O)N([C@@H](C)CO)C[C@@H](C)[C@@H](CN(C)Cc1ccc(C(F)(F)F)cc1)OCCCC[C@H](C)O2 | 0.3 | x | -0.3 | -1.0 | 5.6 | 7.9
COc1ccc(S(=O)(=O)Nc2ccc3c(c2)C(=O)N([C@@H](C)CO)C[C@@H](C)[C@H](CN(C)S(=O)(=O)c2c(C)noc2C)OCCCC[C@@H](C)O3)cc1 | -0.4 | 1.0 | 0.0 | 3.5 | 3.3 | -9.1
CN1CCN(C2CCN(c3ccc(Nc4nnc(Cl)c(Nc5ccccc5S(C)(=O)=O)n4)c(OC(CF)CF)c3)CC2)CC1 | -0.7 | -0.1 | 0.6 | -6.7 | x | 36.8*
CN(Cc1ccccc1)N=Nc1nc[nH]c1C(N)=O | -0.2 | -14.7 | 0.0 | x | 3.1 | 77.4*
Cc1cc(S(=O)(=O)NCc2cccnc2)ccc1F | 0.5 | 2.3 | 0.4 | -7.1 | 0.1 | 3.2
O=C(c1cc2c(=O)n3ccccc3nc2s1)N1CCN(Cc2ccc3c(c2)OCO3)CC1 | 43.0* | -20.6 | 0.0 | 2.4 | -17.8 | -0.4
O=S(=O)(c1ccccc1F)N1CC[C@@H]2[C@H]1c1cc(-c3ccccc3F)ccc1N[C@@H]2CO | -0.2 | 11.3 | 0.1 | -11.3 | 0.6 | 40.1*
CN1c2ccc(Br)cc2[C@H]2[C@H](CCN2S(=O)(=O)c2cccc(F)c2)[C@H]1CO | 0.0 | 1.4 | 0.0 | -3.5 | x | 118.3*
COc1ccc(NC(=O)Nc2cccc3c2O[C@@H](CN(C)Cc2ccc(Oc4ccccc4)cc2)[C@@H](C)CN([C@@H](C)CO)C3=O)cc1 | -0.8 | x | -1.4 | -1.9 | 15.3* | u
CC(C)NC(=O)N(C)C[C@H]1OCCCC[C@H](C)Oc2ccc(NC(=O)Nc3ccc(F)cc3)cc2C(=O)N([C@H](C)CO)C[C@@H]1C | 0.0 | x | 0.0 | -5.9 | -2.8 | -3.9
O=C(c1ccc(NC2=NC3CS(=O)(=O)CC3S2)cc1)N1CCN(c2ccccc2)CC1 (configuration not stated) | -0.1 | -1.8 | 0.0 | -2.9 | 2.6 | -0.1
C(=N\c1nccs1)/c1c[nH]c2ccccc12 | x | x | x | 39.8* | x | x
C[C@@H]1CN([C@H](C)CO)C(=O)c2cccc(NC(=O)Nc3cccc4ccccc34)c2O[C@H]1CN(C)S(=O)(=O)c1cn(C)cn1 | 0.7 | 6.2 | -1.2 | x | 1.1 | u
C[C@H]1CCCCO[C@H](CN(C)C(=O)Cc2ccccc2)[C@@H](C)CN([C@@H](C)CO)C(=O)c2cc(NC(=O)NC3CCCCC3)ccc2O1 | -0.3 | x | -0.6 | -10.8 | x | 25.4*
CCCCNc1ccc(C(F)(F)F)cc1S(=O)(=O)NCCc1ccc(F)cc1 | 20.5* | -0.8 | 0.0 | -4.6 | x | 5.3
C[C@@H]1CN([C@H](C)CO)C(=O)c2cc(NC(=O)CCC(F)(F)F)ccc2O[C@@H](C)CCCCO[C@@H]1CN(C)Cc1ccc(C(F)(F)F)cc1 | -0.1 | x | 0.1 | -2.6 | 21.2* | 9.8
NC(=O)C1(C(N)=O)OC1c1ccccc1 (configuration not stated) | 0.2 | -6.1 | 0.1 | -0.3 | -3.7 | 1.1
Cc1noc(C)c1NC(=O)N(C)C[C@@H]1Oc2ccc(NS(=O)(=O)c3cccs3)cc2C(=O)N([C@@H](C)CO)C[C@H]1C | -0.4 | x | 0.0 | -22.3 | -2.5 | 37.6*
SMILES | FGF22 binding | FN deposit inh | XiGFP reactiv | ARNT-TACC3 inh | SIRT5 block | DENV2 CPE
c1ccc(-c2nc3ccccc3[nH]2)cc1 | 0.1 | -3.0 | 0.0 | -2.0 | -0.5 | 6.4
COc1ccc(N(C(=O)CCl)C(C(=O)NCCc2ccccc2)c2cccs2)cc1Cl (configuration not stated) | -0.1 | 33.6* | 0.7 | -9.5 | 0.1 | -29.9
COc1ccc(S(=O)(=O)N2CCCCN3[C@H](CO)[C@@H](c4ccc(C#CCC(C)C)cc4)[C@H]3C2)cc1 | x | x | 0.3 | 17.1 | x | x
O=C(CCc1nnc(CCCCc2ccccc2)o1)NCCn1cccn1 | 43.3* | -4.6 | 0.0 | x | -0.3 | -1.1
O=c1[nH][nH]c(-c2ccccc2)c1C=Nc1ccc(C(F)(F)F)cc1 | 43.6* | -11.7 | 0.0 | 5.4 | 0.3 | 10.1
O=C(NC1CCC1)[C@H]1[C@H](CO)[C@H]2Cn3c(ccc(-c4ccncc4)c3=O)[C@@H]1N2CC1CC1 | 0.1 | x | 0.9 | -6.2 | -4.3 | 10.3
Cc1noc(C)c1NC(=O)Nc1cccc2c1O[C@@H](CN(C)S(=O)(=O)c1cccs1)[C@@H](C)CN([C@H](C)CO)C2=O | 0.1 | -11.1 | -1.3 | -12.4 | -5.7 | 2.6
Cc1cccc(/C=C(\C(=O)O)c2ccc(S(=O)(=O)N3CCCC3)s2)c1 | -0.1 | x | 0.0 | 45.4* | 1.0 | -5.5
O=C(CNCCO)N1CCc2ccccc21 | x | x | x | -1.7 | x | x
Cc1ccc(/C=C2\SC(=S)N(CCC(=O)NNC(=O)c3ccc(O)cc3)C2=O)cc1 | 0.0 | 4.7 | 0.1 | 12.3 | -2.7 | -2.0
Cc1ccccc1CN1C[C@@H]2C[C@@H](c3cn[nH]c3-c3ccc(F)cc3)N3CCC[C@@]23C1=O | 0.3 | -4.1 | 0.0 | 3.1 | -0.7 | -0.9
C[C@@H]1CN([C@@H](C)CO)C(=O)c2cc(NS(=O)(=O)c3ccc(Cl)cc3)ccc2O[C@@H]1CN(C)S(=O)(=O)c1ccccc1 | 0.3 | x | 0.1 | -2.5 | x | -12.4
C[C@H](CO)N1C[C@H](C)[C@@H](CN(C)C(=O)NC2CCCCC2)Oc2ccc(NC(=O)C3CC3)cc2C1=O | 0.1 | -11.6 | -0.4 | -0.1 | -2.9 | 56.2*!
Cc1noc(C)c1NC(=O)N[C@@H]1C=C[C@@H](CC(=O)N2CCN(C)CC2)O[C@@H]1CO | 0.0 | x | -0.7 | -11.7 | 2.7 | 6.7
COc1ccc2c3c([nH]c2c1)[C@@H](CO)N(C(=O)Nc1c(C)noc1C)CC31CN(CC2CC2)C1 | x | x | 0.2 | x | x | x
CS(=O)(=O)NN1C(=O)c2ccccc2NC12CCCC2 | 43.0* | 2.1 | 0.0 | -2.0 | -15.9 | 0.3

Screening results (PubChem BioAssay)
